Assay results reported in ChEMBL document CHEMBL1156580, “A facile regioselective synthesis of novel spiro-thioxanthene and spiro-xanthene-9',2-[1,3,4]thiadiazole derivatives as potential analgesic and anti-inflammatory agents” (Bioorg Med Chem Lett, 2008).

Tests used:
Rattus norvegicus [1] = assay: Antiinflammatory activity in Sprague-Dawley rat assessed as inhibition of carrageenan-induced paw edema at 70 mg/kg, po after 4 hrs relative to control; format: functional
Summary of the method: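 Winter carrageenin paw oedema in adult male Sprague–Dawley rats (150–180 g, six per group), fasted overnight with water available. Dosing was 70 mg/kg po in 1% CMC, with controls on vehicle alone, 1 h before 0.1 mL 1.0% carrageenin into the right hind plantar region. Paw volume was read by plethysmometer before and 4 h after, giving % inhibition versus control.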

Mus musculus = assay: Analgesic activity in Swiss mouse assessed as inhibition of acetic acid-induced writhing responses at 70 mg/kg, po after 1 hr relative to control
Rattus norvegicus [2] = assay: Acute toxicity in Sprague-Dawley rat assessed as behavioral changes up to 200 mg/kg, po; format: organism-based; design: dose 200 mg/kg, route oral; conditions: in vivo
Summary of the method: (§1)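 Male Sprague–Dawley rats (200–250 g), housed individually under 12 h light–dark, split into four groups, each given a different single dose by oral gavage. Animals were then watched for deaths or other behavioural changes.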

Rattus norvegicus [3] = assay: Acute toxicity in Sprague-Dawley rat assessed as survival up to 200 mg/kg, po; format: organism-based; design: dose 200 mg/kg, route oral; conditions: in vivo; summary of the method: as §1
Rattus norvegicus [4] = assay: Acute toxicity in Sprague-Dawley rat assessed as toxicological changes up to 200 mg/kg, po; format: organism-based; design: dose 200 mg/kg, route oral; conditions: in vivo; summary of the method: as §1

SMILES | inhibition in vivo at 70 mg/kg (Rattus norvegicus [1]) | inhibition in vivo at 70 mg/kg (Mus musculus) | Activity (Rattus norvegicus [2]) | Activity (Rattus norvegicus [3]) | Activity (Rattus norvegicus [4])
CC(=O)C1=NN(c2ccccc2)C2(S1)c1ccccc1Sc1ccccc12 | 75% |  |  |  | 
CC(=O)C1=NN(c2ccc([N+](=O)[O-])cc2)C2(S1)c1ccccc1Sc1ccccc12 | 86% | 73% |  |  | 
CC(=O)C1=NN(c2ccccc2)SC12c1ccccc1Oc1ccccc12 | 79% |  |  |  | 
CC(=O)C1=NN(c2ccc(Br)cc2)SC12c1ccccc1Oc1ccccc12 | 76% |  |  |  | 
CCOC(=O)C1=NN(c2ccc(C)cc2)C2(S1)c1ccccc1Sc1ccccc12 | 71% |  |  |  | 
CC(=O)C1=NN(c2ccc([N+](=O)[O-])cc2)SC12c1ccccc1Oc1ccccc12 | 84% | 56.6% |  |  | 
c1ccc(C2=NN(c3ccccc3)C3(S2)c2ccccc2Sc2ccccc23)cc1 | 85% | 59% | Non-toxic | Non-toxic | Non-toxic
CC(=O)C1=NN(c2ccc(Cl)cc2)C2(S1)c1ccccc1Sc1ccccc12 | 82% | 57% | Non-toxic | Non-toxic | Non-toxic
CC(=O)C1=NN(c2ccc(Cl)cc2)SC12c1ccccc1Oc1ccccc12 | 82% | 72% |  |  | 
CC(C)Cc1ccc(C(C)C(=O)O)cc1 (configuration not stated) [IBUPROFEN] | 92% | 83.5% |  |  | 
